# Laboratory results taken from article PMC3102533 (ChemMedChem, 2009).
# Target: T1, recombinant Lyp (Homo sapiens, UniProt Q9Y2R2)
# T1 sequence (Q9Y2R2 2-309): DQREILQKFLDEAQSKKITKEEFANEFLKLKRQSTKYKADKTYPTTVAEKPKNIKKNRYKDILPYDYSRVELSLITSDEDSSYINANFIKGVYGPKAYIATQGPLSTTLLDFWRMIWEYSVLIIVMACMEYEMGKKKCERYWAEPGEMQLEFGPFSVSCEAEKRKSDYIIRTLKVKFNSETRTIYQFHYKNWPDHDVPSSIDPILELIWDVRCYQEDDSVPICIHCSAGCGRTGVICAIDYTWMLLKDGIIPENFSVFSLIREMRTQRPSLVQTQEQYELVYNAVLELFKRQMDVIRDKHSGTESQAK
# Experiment: Lyp enzymatic assay, IC50 measurements
# Assay type: biochemical
# Conditions: compared with compound 7 (analogue lacks the nitro group)
# Summary of the method: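 GST-fused Lyp catalytic domain (residues 2–309) was expressed in E. coli BL21 DE3 and purified by glutathione affinity and Superdex S-200. DiFMUP hydrolysis was measured at 48 μM substrate (Km) and 30°C in 20 mM Bis-Tris pH 6.0 (ionic strength 20 mM, NaCl) with 1 mM DTT, 1% PEG 8000 and 5% DMSO. Initial rates were read at ex 360/em 460 nm and corrected with a no-enzyme control. IC50 came from fitting relative activity against inhibitor concentration.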
compound,measurement,value
O=C(Nc1ccc(I)cc1C(=O)O)c1ccccc1 [2-benzamido-5-iodobenzoic acid],fold less inhibitory activity against Lyp,157 fold
